Source: ChEMBL document CHEMBL4130559, “Structure-Based Discovery of Thiosemicarbazone Metalloproteinase Inhibitors for Hemorrhage Treatment in Snakebites” (ACS Med Chem Lett, 2017)

Assays:
[1] = biological target: T1, Snake venom metalloproteinase neuwiedase (Bothrops pauloensis, UniProt Q9I9R4); assay: Inhibition of Bothrops pauloensis MP1 assessed as reduction in azocaseinolytic activity after 30 mins
T1 sequence (Q9I9R4 whole entry): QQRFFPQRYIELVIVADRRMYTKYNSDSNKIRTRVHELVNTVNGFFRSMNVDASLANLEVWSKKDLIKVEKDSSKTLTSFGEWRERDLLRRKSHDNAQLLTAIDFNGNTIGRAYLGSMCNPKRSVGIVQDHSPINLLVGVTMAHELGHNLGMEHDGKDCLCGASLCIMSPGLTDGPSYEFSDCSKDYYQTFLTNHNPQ
Summary of the method: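 Purified BpMP-I (7.5 μg per reaction) was preincubated with compound for 30 min at 37 °C. It was then added to azocasein (1 mg/mL) in 0.05 M Tris–HCl pH 7.8 with 0.15 M NaCl and incubated for 30 min at 37 °C. The reaction was stopped with 20% TCA, held 30 min at room temperature and centrifuged. Supernatant was read at A405. IC50 is the concentration giving 50% loss of azocaseinolytic activity.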

[2] = tested on: Snake venom; assay: Antihemorrhagic activity in Bothrops pauloensis crude venom injected Swiss mouse assessed as reduction in hemorrhagic halo at 1:20 venom to compound ratio administered via intradermal route; assay type: functional
[3] = tested on: Snake venom; assay: Antihemorrhagic activity in Bothrops pauloensis crude venom injected Swiss mouse assessed as reduction in hemorrhagic halo at 1:10 venom to compound ratio administered via intradermal route 10 mins after venom injection; assay type: functional; parameters: scale not given: the % may be the effect or the level left
Summary of the method: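 Treatment protocol in Swiss male mice (n = 4, 18–22 g). B. pauloensis crude venom (16.3 μg, two minimum hemorrhagic doses) was injected intradermally in the dorsal region. Compound followed 10 min later by the same route at 1:10 venom/compound (w/w). At 150 min the mice were anesthetized and killed, and the skin halo was measured by caliper. Results are percent inhibition versus venom-only controls, mean ± SD.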

[4] = tested on: Snake venom; assay: Antihemorrhagic activity in Bothrops pauloensis crude venom injected Swiss mouse assessed as reduction in hemorrhagic halo at 1:1 venom to compound ratio administered via intradermal route; assay type: functional; parameters: scale not given: the % may be the effect or the level left
[5] = tested on: Snake venom; assay: Antihemorrhagic activity in Bothrops pauloensis crude venom injected Swiss mouse assessed as reduction in hemorrhagic halo at 1:1 to 1:20 venom to compound ratio administered via intradermal route; assay type: functional
[6] = tested on: Snake venom; assay: Antihemorrhagic activity in Bothrops pauloensis crude venom injected Swiss mouse assessed as reduction in hemorrhagic halo at 1:5 venom to compound ratio administered via intradermal route; assay type: functional; parameters: scale not given: the % may be the effect or the level left
[7] = tested on: Snake venom; assay: Antihemorrhagic activity in Bothrops pauloensis crude venom injected Swiss mouse assessed as reduction in hemorrhagic halo at 1:10 venom to compound ratio administered via intradermal route; assay type: functional; parameters: scale not given: the % may be the effect or the level left

Compound	IC50 [1]	IC50 ([1]; read-out: IC50)	further results
NC(=O)N/N=C/c1ccc(Cl)cc1	Not Active		
NC(=O)N/N=C/c1ccc(C(=O)O)cc1	Not Active		
COc1ccc(/C=N/NC(N)=S)cc1		3.01 mM	
NC(=O)N/N=C/c1ccc(O)cc1	Not Active		
NC(=S)N/N=C/c1ccc(Cl)cc1		4.25 mM	
COc1ccc(/C=N/NC(N)=O)cc1	Not Active		
NC(=O)N/N=C/c1cccc(O)c1	Not Active		
COc1ccc(/C=N/NC(N)=S)cc1O		3.41 mM	
NC(=O)N/N=C/c1ccc(O)cc1O	Not Active		
COc1ccc(/C(CCCC(=O)O)=N/NC(N)=S)cc1		0.00177 mM	inhibition (INH) [2]: 100%; Activity [3]: 31%; Activity [4]: 41%; Activity [5]: Dose-dependent effect; Activity [6]: 84%; Activity [7]: 100%
COc1ccc(/C(CCC(=O)O)=N/NC(N)=S)cc1		0.0791 mM	inhibition (INH) [2]: 43%
NC(=S)N/N=C/c1ccccc1 [PHENYLTHIOSEMICARBAZONE]		4.22 mM	
c1cnc2c(c1)ccc1cccnc12 [PHENANTHROLINE]		0.47 mM	
NC(=S)N/N=C/c1ccc(Br)cc1		3.14 mM	
